Screens as filed in PubChem BioAssay.
NPY-Y1 antag: blocks the human neuropeptide Y Y1 receptor | P25929 | HEK293-CNG Y1 cells, membrane potential fluorescence; NPY at EC95, then isoproterenol | inhibition, % at 3.6 µM | hit rate 1% among 200,000;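 active = inhibition above the campaign mean inhibition of all tested compounds plus 3 SD, cut at about 20% in these data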
Target sequence (P25929 whole entry, looked up): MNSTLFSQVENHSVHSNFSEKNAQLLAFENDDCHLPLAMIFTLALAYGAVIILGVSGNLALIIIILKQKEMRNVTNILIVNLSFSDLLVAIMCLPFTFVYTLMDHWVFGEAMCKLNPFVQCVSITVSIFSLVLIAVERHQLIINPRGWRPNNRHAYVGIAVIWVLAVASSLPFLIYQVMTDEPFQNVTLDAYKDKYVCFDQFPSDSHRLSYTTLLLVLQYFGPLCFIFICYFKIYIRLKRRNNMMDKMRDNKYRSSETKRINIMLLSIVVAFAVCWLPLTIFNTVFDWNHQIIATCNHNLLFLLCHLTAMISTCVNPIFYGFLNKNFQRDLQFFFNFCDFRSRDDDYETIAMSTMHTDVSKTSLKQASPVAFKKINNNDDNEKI
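material = HEK293 cells with Y1 receptor plus CNG channel | also added = NPY 25 nM then isoproterenol 1 µM plus Ro 20-1724 25 µM | schedule = dye 3 h, compound 60 min room temperature, stimulation 45 min | measured by = membrane potential fluorescence | benchmarks = high control isoproterenol alone, low control NPY with isoproterenol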
NPY-Y1 PAM-ag: potentiators or agonists of human neuropeptide Y receptor Y1; P25929; NPY-Y1 expressing cells, potentiator/agonist activation; activation, % at 3.6 µM; hit rate 0.37% among 220,000; in the data active = activation above about 33%, passing the limit was not always enough;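 note: cells stimulated with NPY at EC10 then isoproterenol at EC100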
NPY Y2 blocker: NPY-Y2 (human) receptor antagonism | NPY-Y2 expressing cells, antagonist mode | inhibition, % at 2.7 µM | hit rate 0.99% among 140,000; in the data active = inhibition above about 17%
NPY2 pot ag: potentiators or agonists of human neuropeptide Y receptor Y2. P49146. cells expressing NPY-Y2, potentiator/agonist read-out. hit rate 0.45% among 220,000. activation, % at 3.6 µM; in the data active = activation above about 27%;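 note: cells stimulated with NPY near EC25 plus isoproterenol at EC100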
A number is an active result; – = inactive; · = no result shown. A selection: hits, their analogues and other compounds. The true share with any hit is near 1.8%.

SMILES	NPY-Y1 antag	NPY-Y1 PAM-ag	NPY Y2 blocker	NPY2 pot ag
O=C(CN(c1ccc(Br)cc1)S(=O)(=O)c1ccc(Cl)c([N+](=O)[O-])c1)NCCc1ccccc1	–	–	·	–
N#Cc1nc(-c2ccco2)oc1N1CCC(Cc2ccccc2)CC1	20.8	–	20.4	–
Cc1cccc(NC(=O)C2CCN(S(=O)(=O)c3cccc4nsnc34)CC2)n1	–	–	–	–
CC1CC(C)CN(CCOc2ccccc2-c2ccccc2)C1 (stereo not given)	34	–	30	–
CCOC(=O)C(C)(C)N(Cc1ccc(C)cc1)S(=O)(=O)c1ccc(Cl)c([N+](=O)[O-])c1	–	76	–	51
O=C(CCn1cnc2ccccc2c1=O)Nc1nc(-c2ccc(Br)cc2)cs1	–	–	–	–
C=CCc1cccc2cc(C(=O)NNC(=O)CC#N)c(=O)oc12	·	–	·	–
CCCn1c(=N)n(CC(O)COc2cccc(C)c2)c2ccccc21 (stereo not given)	26	–	42	–
CC(C)c1ccc(NC(=O)C2CCCCC2C(=O)O)cc1 (stereo not given)	–	–	–	–
Cc1nn(-c2ccccn2)c2nc(-c3cccs3)cc(C(=O)NCc3ccco3)c12	–	–	–	–
O=C(CNS(=O)(=O)c1cccc(Cl)c1)Nc1ccc(-c2nc3ccccc3s2)cc1	–	–	–	–
Cn1c(=O)c2c(nc(CN3CCc4ccccc4C3)n2CCc2ccccc2)n(C)c1=O	26	–	–	–
Cc1ccc2c(c1)N(CCC(=O)NCCCOC(C)C)C(=O)C(C)O2 (stereo not given)	–	–	–	–
CC(=O)c1ccc(NC(=O)Nc2ccc(NS(=O)(=O)c3ccc(C)cc3)cc2)cc1	–	44.5	–	40.0
CCCCN(C)CCCNC(=O)/C=C1\Sc2ccccc2NC1=O	–	–	·	–
Cc1[nH]nc2c1C1(C(=O)N(Cc3ccc(Cl)cc3)c3ccccc31)C(C#N)=C(N)O2 (stereo not given)	–	–	–	–
CCOc1ccc2c(c1)sc(N)[n+]2Cc1cc(C)cc2cccnc12	51.9	–	41.8	–
COc1ccc2nc(NC(=O)C3CCN(S(=O)(=O)c4cccc5nsnc45)CC3)sc2c1	–	47	–	–
C#CCSc1nnnn1-c1ccc(OCC)cc1	·	–	·	–
Cc1nc(N2CCOCC2)nc(OCCN2CCOCC2)c1[N+](=O)[O-]	–	–	–	–
Cc1oc(-c2ccc(Cl)cc2)nc1CN1CCC(C(=O)N2CCc3ccccc3C2)CC1	–	–	–	–
O[C@@H]1COC(Nc2ccc(N=Nc3ccccc3)cc2)C[C@@H]1O (stereo not given in full)	·	–	·	–
CCCC(=O)N(CCN(Cc1ccccc1)C(=O)CCC)Cc1ccccc1	55.9	–	24.7	–
CC(=O)OCP(C)(=O)COC(C)=O	–	–	–	–
Cc1ccc(Nc2nc(N)nc(CSc3ncccn3)n2)cc1	–	–	–	–
SMILES	NPY-Y1 antag	NPY-Y1 PAM-ag	NPY Y2 blocker	NPY2 pot ag
CC(C)NC(=O)NC(=O)COC(=O)c1ccc([N+](=O)[O-])cc1Cl	–	–	·	–
COC(=O)c1sccc1NC(=O)/C=C/c1c(Cl)cccc1Cl	–	–	–	–
CC(C)N(C(=O)COC(=O)c1cccc(C(=O)OCC(=O)N(C(C)C)C(C)C)n1)C(C)C	–	–	·	–
CCC(=O)N1COC[C@@H]1Cc1ccccc1	–	–	–	–
CC(C)Sc1nnc([C@H](Cc2c[nH]c3ccccc23)NC(=O)OC(C)(C)C)o1	–	–	–	–
COc1ccc(S(=O)(=O)Nc2ccc(Cl)cn2)c(C)c1C	–	59.1	–	36.9
CC1(C)CC2(CCO1)OC(=O)CC2C(=O)Nc1ccccc1Cl (stereo not given)	–	–	·	–
CCn1c(=N)n(CC(O)COc2cccc(C)c2)c2ccccc21 (stereo not given)	20	–	21	–
CCOC(=O)Cn1nnc2c(sc3nc4c(c(-c5ccc(Cl)cc5)c32)CCC4)c1=O	–	–	22	–
CC(C)OP(=O)(OC(C)C)/C(C=O)=N\Nc1ccc([N+](=O)[O-])cc1	·	51	·	53
CCOC(=O)c1c(C)oc2ccc(O)c(CN(C)C)c12	–	61	–	53
CCc1ccc(OCC(O)CNC(C)(C)C)cc1 (stereo not given)	–	93	–	96
COc1ccccc1CNC(=O)c1cccc2c1C(=O)N(Cc1cccnc1)C2	–	–	·	–
Cc1ccc(NC(=O)C(NC2CCCC2)c2ccccc2)cc1Cl (stereo not given)	–	–	·	–
CCOc1cc(C2C(C(=O)c3ccco3)=C(O)C(=O)N2CCc2ccccc2)ccc1O (stereo not given)	39	–	36	–
CCOc1cccc2sc(N(CCCN(C)C)C(=O)c3ccc(S(=O)(=O)N(C)c4ccccc4)cc3)nc12	21.0	–	·	–
CC1(c2cc([N+](=O)[O-])cc([N+](=O)[O-])c2)CC(C)(C)N(C(=O)c2ccccc2)c2ccccc21 (stereo not given)	–	–	–	–
